Consider five molecules from PMC2975716 (Journal of Lipid Research, 2010).

Where a chain is given by its changes, count along the chain named. Like-named read-outs stand apart in the source and are kept apart here. Marks after values point to notes of the source that are not given here.

Series [1] has as its target T1, CETP (Homo sapiens, UniProt P11597).
T1 sequence (P11597 18-493): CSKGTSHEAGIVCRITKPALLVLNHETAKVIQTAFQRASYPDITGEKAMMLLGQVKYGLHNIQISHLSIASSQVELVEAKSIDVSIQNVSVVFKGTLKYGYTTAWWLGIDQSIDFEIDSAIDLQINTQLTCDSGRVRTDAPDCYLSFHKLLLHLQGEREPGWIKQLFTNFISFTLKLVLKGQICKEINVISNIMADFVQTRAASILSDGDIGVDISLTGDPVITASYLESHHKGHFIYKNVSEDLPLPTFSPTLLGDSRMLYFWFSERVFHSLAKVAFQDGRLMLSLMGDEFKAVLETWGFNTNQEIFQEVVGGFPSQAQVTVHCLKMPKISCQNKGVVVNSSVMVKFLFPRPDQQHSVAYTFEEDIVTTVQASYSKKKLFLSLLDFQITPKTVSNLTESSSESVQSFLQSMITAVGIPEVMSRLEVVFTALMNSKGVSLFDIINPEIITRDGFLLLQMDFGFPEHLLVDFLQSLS
Kind of series: Transfer of CE from HDL to LDL, scintillation proximity assay. The format is biochemical.

Another series deals with T2, C13S CETP (Homo sapiens, UniProt P11597, C30S).
T2 sequence (P11597 18-493 C30S): T1 sequence (P11597 18-493) with C13S
Put plainly: Transfer of CE from HDL to LDL, scintillation proximity assay, C13S mutant. The format is biochemical.

Series [2] addresses T1, CETP. The format is binding. The note with it: 25 µM unlabeled compound, coincubation.
The target in series [3] is T1, CETP. The format is binding. Particulars: 25 µM unlabeled compound, […] label.
Another series relates to JHC-1. Put plainly: Binding to antibody JHC-1.
The format of series [4] is in vivo, human. Particulars: healthy volunteers, single oral dose 600 mg dalcetrapib.
The next series relates to Golden Syrian hamsters. Kind of series: In vivo macrophage-to-feces RCT study. Particulars: dalcetrapib 100 mg/kg BID, torcetrapib 30 mg/kg QD, anacetrapib 30 mg/kg QD; for [3H]HDL / [3H]plasma: Day 3 after labeled macrophage injection; for [3H]HDL / [3H]plasma / Fecal [3H]total sterols / Fecal total radioactivity: mean ± SD; for Change in liver radioactivity compared with vehicle: day 10, data not shown; for Fecal [3H]total sterols: sum of [3H]neutral sterols and [3H]bile acids; for Fecal [3H]total sterols / Fecal total radioactivity: day 0-10; for Fecal total radioactivity: whole fecal homogenates. The arrangement: species or system Golden Syrian hamster.

For series [5] the following is noted: cited from earlier work.
The target in series [6] is T1, CETP. Kind of series: CETP ELISA with different capture antibodies, in vitro addition to human plasma. The note with it: 0.01-10 µM. An outline of the steps: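 Test compound dilution series (0.01–10 µM) made in this plasma, held 3 h at 37°C, then assayed by JHC-1-capture/6/6-HRP and 6/2-capture/6/17-HRP ELISAs. Duplicates per donor (n = 14); mean with SD.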
The target in series [7] is T1, CETP. Put plainly: CETP ELISA on plasma of healthy subjects after single oral 600 mg dalcetrapib. The format is in vivo. Particulars: 22 healthy volunteers.
In series [8] the test system is CETP-induced pre-β-HDL formation. Kind of series: Quantification of pre-β-HDL by ELISA in incubated human plasma. The format is biochemical. Particulars: endogenous CETP only, 21 h at 37°C. An outline of the steps: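 Human plasma with endogenous CETP at 1.25 μg/ml, no rhCETP added, incubated 21 h at 37°C with or without test compound (0.1, 1, 3, 10 µM). Pre-β-HDL quantified by a pre-β1-selective ELISA. Dose effects assessed by ANCOVA with nested factor.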

Series [9] deals with T3, PLTP (Homo sapiens, UniProt P55058). Put plainly: PLTP activity. The format is biochemical. Particulars: concentrations up to 30 µM; data not shown.
The target of series [10] is T1, CETP. Put plainly: SPR. The note with it: 5 µM, 60 s, before and after dalcetrapib-thiol injections. The format is binding.
Series [11] concerns the target T3, PLTP. The note with it: concentrations up to 30 µM; cited from earlier work.
Where [12] appears, read: read-out: IC50 for transfer of CE from HDL to LDL by rhCETP, mean ± SEM, CETP 0.5 µg/ml, 3 h at 37°C.
Where [13] appears, read: read-out: IC50 for transfer of CE from HDL to LDL by C13S CETP mutant, mean ± SEM, CETP 0.5 µg/ml, 3 h at 37°C.
[14] abbreviates: human plasma of seven donors, 3 h at 37°C.

T3 sequence (P55058 18-493, species assumed): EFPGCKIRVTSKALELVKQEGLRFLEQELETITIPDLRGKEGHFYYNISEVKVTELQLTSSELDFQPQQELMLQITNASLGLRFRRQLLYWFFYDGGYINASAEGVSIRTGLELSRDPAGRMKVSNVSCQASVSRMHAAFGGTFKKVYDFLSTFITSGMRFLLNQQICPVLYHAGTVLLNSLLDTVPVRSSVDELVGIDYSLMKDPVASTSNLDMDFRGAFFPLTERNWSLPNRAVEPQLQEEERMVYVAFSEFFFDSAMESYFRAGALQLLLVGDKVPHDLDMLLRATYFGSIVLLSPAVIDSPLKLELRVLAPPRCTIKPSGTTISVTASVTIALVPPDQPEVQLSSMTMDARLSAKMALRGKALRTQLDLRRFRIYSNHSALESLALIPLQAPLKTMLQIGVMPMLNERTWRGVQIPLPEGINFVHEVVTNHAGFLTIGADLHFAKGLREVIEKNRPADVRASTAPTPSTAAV

With `CCC(CC)CC1(C(=O)Nc2ccccc2SSc2ccccc2NC(=O)C2(CC(CC)CC)CCCCC2)CCCCC1` [dalcetrapib-disulfide], the IC50 is 35.2 ± 2.8 nM on CETP [1] (setting [12]) and greater than 100000 nM at C13S CETP (setting [13]). Further, the “Effect on binding of [14C]torcetrapib to immobilized rhCETP” value (from here on “Effect on binding of [14C]torcetrapib”) on CETP [2] was “unaffected”.
On to `CCC(CC)CC1(C(=O)Nc2ccccc2S)CCCCC1` [dalcetrapib-thiol], for which the values for the IC50 at CETP [1] (setting [12]) and on C13S CETP (setting [13]) were 23.7 ± 1.9 nM and greater than 100000 nM, respectively. The “Effect on binding of [14C]torcetrapib” value on CETP [2] is on record as “only marginally decreased”. In addition, the “Displacement of [14C]dalcetrapib-thiol bound to rhCETP” value is “not observed” on CETP [3] (absence of TCEP, data not shown) and “did occur when TCEP was present” at CETP [3] (with 5 mM TCEP). Besides, the “Binding to JHC-1” value in the series on JHC-1 is recorded as “did not bind”. Also, in series [4], the “Maximum plasma dalcetrapib-thiol level” value stood at 628.7 ng/mL. In addition, the “Time of maximum plasma dalcetrapib-thiol level” value in series [4] amounted to 4 h. In series [4] (mean ± SD), this molecule registered a t1/2 of 25.5 ± 3.9 h.
For `COc1cc(F)c(C(C)C)cc1-c1ccc(C(F)(F)F)cc1CN1C(=O)O[C@H](c2cc(C(F)(F)F)cc(C(F)(F)F)c2)[C@@H]1C` [anacetrapib], on CETP [2], the “Decrease in amount of [14C]torcetrapib bound to immobilized rhCETP” value is on record as 60%. In addition, the “Displacement of [14C]dalcetrapib-thiol bound to rhCETP” value on CETP [3] (with 5 mM TCEP) is recorded as “neither torcetrapib nor anacetrapib affected”. In addition, in the series with Golden Syrian hamsters, the “[3H]HDL” value is recorded as 0.34 ± 0.07^c kBq/ml, the “[3H]plasma” value was found to be 0.79 ± 0.11 kBq/ml, the “Change in liver radioactivity compared with vehicle” value (from here on “Change in liver radioactivity”) is −9.2% and the “Fecal [3H]total sterols” value was 9.7 ± 0.9 % of injected. Also, in the series with Golden Syrian hamsters, the Fecal total radioactivity is given as 13.2 ± 1.5 % of injected. Further, in series [5], the “Raise of plasma HDL-C in humans” value was “up to 130%”.
On CETP [1], `CCC(CC)CC1(C(=O)Nc2ccccc2SC(=O)C(C)C)CCCCC1` [dalcetrapib] registered an IC50 of 205 ± 96.3 nM. The molecule also showed an IC50 at C13S CETP greater than 100000 nM. Also, on CETP [2], the “Effect on binding of [14C]torcetrapib” value was “unaffected”. Further, on CETP [3] (with 5 mM TCEP), the “Displacement of [14C]dalcetrapib-thiol bound to rhCETP” value is “displaced”. Besides, at CETP [6] (human plasma in vitro), the “Concentration at which maximum decrease in JHC-1 epitope detection is reached” value was 0.5 µM and the “Concentration from which CETP detection by JHC-1 is decreased” value is no less than 0.1 µM. For the same molecule, the “Change in CETP epitope detection, ELISA with capture antibody 6/2” value on CETP [6] (setting [14]) is “no change in epitope detection”. The “Change in CETP detection with 6/2 as capture antibody” value at CETP [7] is recorded as “no change was detected”. On CETP [7] (P < 0.001), the “Decrease in CETP detection by the JHC-1-based ELISA” value is listed as 30%. Also, the “Increase in pre-β-HDL” value in series [8] (1 µM, NS) turned out to be 4%. Also, in [8] (3 µM, P < 0.05), the “Increase in pre-β-HDL” value amounted to 13%. Further, the “Increase in pre-β-HDL” value in [8] (10 µM, P < 0.01) turned out to be 16%. Moreover, in the series on Golden Syrian hamsters, the “[3H]HDL” value was 0.28 ± 0.04^c kBq/ml, the “[3H]plasma” value is 0.74 ± 0.05 kBq/ml, the “Change in liver radioactivity” value is recorded as −42.2% and the “Fecal [3H]total sterols” value is 12.5 ± 0.5^b % of injected. The Fecal total radioactivity with Golden Syrian hamsters is recorded as 17.5 ± 0.5^c % of injected. In addition, the “Effect on PLTP activity” value on PLTP [9] is reported as “neither inhibit nor increase PLTP activity”. Besides, the “Raise of HDL-C in humans” value in [5] (dose of 600 mg) is reported as “up to 36%”.
On to `CCOC(=O)N1c2ccc(C(F)(F)F)cc2[C@@H](N(Cc2cc(C(F)(F)F)cc(C(F)(F)F)c2)C(=O)OC)C[C@H]1CC` [torcetrapib], for which the “Decrease in amount of [14C]torcetrapib bound to immobilized rhCETP” value at CETP [2] was found to be 82%. In addition, the “Displacement of [14C]dalcetrapib-thiol bound to rhCETP” value on CETP [3] (with 5 mM TCEP) is on record as “neither torcetrapib nor anacetrapib affected”. Besides, at CETP [6] (setting [14]), the “Change in CETP epitope detection, ELISA with capture antibody 6/2” value was “no change in epitope detection” and the “Change in CETP epitope detection, ELISA with capture antibody JHC-1” value is recorded as “did not change epitope detection”. Further, in the series on Golden Syrian hamsters, the “[3H]HDL” value is listed as 0.32 ± 0.07^c kBq/ml, the “[3H]plasma” value was 0.77 ± 0.11 kBq/ml, the “Change in liver radioactivity” value is on record as −28.1% and the “Fecal [3H]total sterols” value is 11.5 ± 0.5^b % of injected. Moreover, the Fecal total radioactivity in the series on Golden Syrian hamsters is 16.5 ± 0.5^c % of injected. Also, the “Binding to rhCETP following saturation of the dalcetrapib binding site (SPR)” value on CETP [10] is “remained unchanged”. In addition, on PLTP [11], the “Effect on PLTP activity” value was “neither inhibit nor increase PLTP activity”. The “Fecal sterol excretion in clinical studies” value in series [5] was “not associated with an increase in fecal sterol excretion”.
